{
  "source": "ChEMBL document CHEMBL4425169",
  "about": "(ACS Med Chem Lett, 2016)",
  "key": {"Rattus norvegicus": {"tested_on": "Rattus norvegicus", "assay": "Natriuretic activity in Sprague-Dawley rat at 10 mg/kg via oral gavage administered 30 mins prior to void induction by loading saline measured upto 4 hrs relative to vehicle treated control", "type": "functional", "summary_of_the_method": "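Acute 4 h study in Sprague-Dawley rats after oral dosing, n = 5 per group. Urine volume and sodium and potassium excretion were expressed as fold increase over vehicle-treated animals. Significance was tested versus vehicle (p < 0.05 or p < 0.01).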"}, "[1]": {"assay": "Drug metabolism in bile duct cannulated rat assessed as CYP3A4-mediated oxidative metabolite formation", "type": "ADME"}, "[2]": {"biological_target": "T1, ATP-sensitive inward rectifier potassium channel 10 (Homo sapiens) (UniProt P78508)", "T1 sequence (whole entry)": "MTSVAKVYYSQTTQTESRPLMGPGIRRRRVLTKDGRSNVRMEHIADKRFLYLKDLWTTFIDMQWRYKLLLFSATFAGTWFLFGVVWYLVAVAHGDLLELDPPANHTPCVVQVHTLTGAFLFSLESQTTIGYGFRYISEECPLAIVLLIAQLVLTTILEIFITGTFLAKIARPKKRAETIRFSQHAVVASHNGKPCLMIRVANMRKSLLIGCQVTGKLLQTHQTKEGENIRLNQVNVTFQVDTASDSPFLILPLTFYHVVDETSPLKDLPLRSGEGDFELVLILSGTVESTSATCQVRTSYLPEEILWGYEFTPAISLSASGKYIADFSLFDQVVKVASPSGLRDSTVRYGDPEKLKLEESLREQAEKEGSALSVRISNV", "assay": "Inhibition of Kir4.1 (unknown origin) upto 30 uM"}},
  "note": "Activity calls are given as the source filed them. No cut-off for these calls is given here.",
  "data": [
    {"smiles": "Cc1c([C@@H](O)CN2CCN(C[C@H](O)c3ccc4c(c3C)COC4=O)CC2)ccc2c1COC2=O", "note": "[MK-7145]", "values": [
      {"measurement": "fold change (FC)", "setting": "Rattus norvegicus", "result": 8.5},
      {"measurement": "Drug metabolism", "setting": "[1]", "result": "Metabolite_Detected"},
      {"measurement": "inhibition", "setting": "[2]", "result": "inactive"}
    ]}
  ]
}
